The target in assay [1] is Calcium-independent phospholipase A2-gamma (Homo sapiens) (UniProt Q9NP80). As to the kind of experiment: Inhibition of PNPLA8 binding to FP-biotin in [12C][14N]-lysine, arginine and [13C6][15N2]-lysine, arginine labeled HEK293T cells at 20 uM after 1 hr by isotopic activity-based protein profiling-MudPIT assay. The class given is cell-based. The note with it: HEK-293T. The method in brief: (§1)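 SILAC HEK 293T: light cells (12C14N-Lys/Arg) treated with compound, heavy cells (13C6 15N2-Lys/Arg) with DMSO, 1 h at 37 °C. Proteomes were mixed 1:1 (0.5 mg each) and labeled with FP-biotin (5 μM, 1 h, 25 °C), then streptavidin-enriched, digested on bead with trypsin, and run by MudPIT. Light/heavy ratios were normalized to a DMSO/DMSO control. Only SHs with ≥2 quantifiable peptides were kept; mean ± SEM across peptides.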

Assay [2] deals with Monoacylglycerol lipase ABHD6 (Homo sapiens) (UniProt Q9BV23). As to the kind of experiment: Inhibition of ABHD6 binding to FP-biotin in [12C][14N]-lysine, arginine and [13C6][15N2]-lysine, arginine labeled HEK293T cells at 20 uM after 1 hr by isotopic activity-based protein profiling-MudPIT assay. The note with it: HEK-293T. The class given is cell-based. Summed up: as §1

From ChEMBL document CHEMBL2203175, “Discovery and optimization of sulfonyl acrylonitriles as selective, covalent inhibitors of protein phosphatase methylesterase-1” (J Med Chem, 2011) come the findings set out here.

The source made the active and inactive calls. The rule behind the calls is not given here.

Monoacylglycerol lipase ABHD6 (Homo sapiens), sequence (Q9BV23 whole entry): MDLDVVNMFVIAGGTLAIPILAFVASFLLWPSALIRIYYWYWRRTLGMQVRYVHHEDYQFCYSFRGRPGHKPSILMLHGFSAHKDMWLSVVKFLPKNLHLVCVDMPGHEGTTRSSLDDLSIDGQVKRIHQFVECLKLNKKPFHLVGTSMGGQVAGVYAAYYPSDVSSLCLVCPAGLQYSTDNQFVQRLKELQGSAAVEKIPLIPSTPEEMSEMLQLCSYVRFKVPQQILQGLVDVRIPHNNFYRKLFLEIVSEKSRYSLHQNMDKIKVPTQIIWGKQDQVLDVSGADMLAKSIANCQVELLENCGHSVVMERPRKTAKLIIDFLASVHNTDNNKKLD
Calcium-independent phospholipase A2-gamma (Homo sapiens), sequence (Q9NP80 whole entry): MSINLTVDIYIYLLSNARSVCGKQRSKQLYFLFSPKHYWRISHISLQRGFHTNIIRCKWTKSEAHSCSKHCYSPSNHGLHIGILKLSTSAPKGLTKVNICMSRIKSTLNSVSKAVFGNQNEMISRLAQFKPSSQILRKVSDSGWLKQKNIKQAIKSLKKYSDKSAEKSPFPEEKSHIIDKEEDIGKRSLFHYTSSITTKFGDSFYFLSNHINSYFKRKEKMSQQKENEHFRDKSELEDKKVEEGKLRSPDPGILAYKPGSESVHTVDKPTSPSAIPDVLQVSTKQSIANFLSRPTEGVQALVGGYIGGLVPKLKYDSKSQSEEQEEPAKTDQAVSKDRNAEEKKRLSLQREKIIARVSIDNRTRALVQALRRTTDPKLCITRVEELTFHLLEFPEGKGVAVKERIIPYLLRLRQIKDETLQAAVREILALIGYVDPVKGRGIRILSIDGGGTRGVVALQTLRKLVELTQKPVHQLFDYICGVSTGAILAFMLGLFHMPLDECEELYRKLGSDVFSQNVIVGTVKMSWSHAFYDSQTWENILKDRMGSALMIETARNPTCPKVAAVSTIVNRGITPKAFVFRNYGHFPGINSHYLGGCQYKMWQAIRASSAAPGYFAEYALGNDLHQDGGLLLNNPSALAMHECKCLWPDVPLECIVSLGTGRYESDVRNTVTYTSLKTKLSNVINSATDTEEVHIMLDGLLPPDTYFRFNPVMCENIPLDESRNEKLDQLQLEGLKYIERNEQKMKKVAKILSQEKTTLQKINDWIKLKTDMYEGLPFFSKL

`N#C/C(=C\c1cccn1S(=O)(=O)c1cccc([N+](=O)[O-])c1)S(=O)(=O)c1ccc(F)cc1`: the inhibition entry in assay [1] and in assay [2] was “inactive” in each case.
